The results in this text go back to ChEMBL document CHEMBL1821554, “Synthesis and anticancer activity of chalcone-pyrrolobenzodiazepine conjugates linked via 1,2,3-triazole ring side-armed with alkane spacers” (2011).

The source made the active and inactive calls. The calls are words filed in the database; no cut-off is given here.

As usually defined, the GI50 is the concentration giving 50% growth inhibition. A low value points to more potent growth inhibition.

The first assay relates to MCF7. As to the kind of experiment: Cell cycle arrest in human MCF7 cells assessed as accumulation at S phase at 10 uM after 24 hrs using propidium iodide staining based flow cytometric analysis (reference value: 12.92 +/- 1 %). It is filed as functional. Background: A flow cytometer gives signals particle by particle.
In the case of `COc1cc2c(cc1OC)C(=O)N1C[C@@H](n3cc(COc4ccc(/C=C/C(=O)c5ccccc5O)cc4OC)nn3)C[C@H]1C=N2`, the Activity is 8.71%.

In another assay the test system is A549. As to the kind of experiment: Anticancer activity against human A549 cells by SRB method. It is filed as functional. The method in brief:
(§1)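 Growth inhibition over a panel of human cancer lines (lung, ovarian, oral, colon, prostate, cervix, breast). Value is the 50% growth-inhibition concentration, reported as the mean ± standard error of the mean of three determinations.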
In general terms: The SRB assay estimates cell density from bound dye.
For the compound `COc1cc(/C=C/C(=O)c2ccc(O)cc2)ccc1OCCCCn1cc(COc2cc3c(cc2OC)C(=O)N2CCC[C@H]2C=N3)nn1`, the GI50 was less than 150 nM.

In turn, `COc1cc2c(cc1OC)C(=O)N1C[C@@H](n3cc(COc4ccc(/C=C/C(=O)c5ccccc5O)cc4OC)nn3)C[C@H]1C=N2` came in with a GI50 of 2780 nM.

The next assay concerns MCF7. In words: Cytotoxicity against human MCF7 cells assessed as reduction in cell viability at 2 uM after 24 hrs by MTT assay. In kind it is functional, cell-based. In general terms: Formazan colour is commonly taken as a measure of viable cells.
For the compound `COc1cc2c(cc1OC)C(=O)N1C[C@@H](n3cc(COc4ccc(/C=C/C(=O)c5ccccc5O)cc4OC)nn3)C[C@H]1C=N2`, the outcome was inactive.

In a further assay the test system is HOP-62. In words: Anticancer activity against human HOP62 cells by SRB method. It is filed as functional. The method in brief: as §1
With `COc1cc(/C=C/C(=O)c2ccc(O)cc2)ccc1OCCCCn1cc(COc2cc3c(cc2OC)C(=O)N2CCC[C@H]2C=N3)nn1`, halving of growth (GI50) required 190 nM.

Consider `COc1cccc2c1C(=O)c1c(O)c3c(c(O)c1C2=O)C[C@@](O)(C(=O)CO)C[C@@H]3O[C@H]1C[C@H](N)[C@H](O)[C@H](C)O1` [DOXORUBICIN], for which the 50% growth inhibitory concentration (GI50) was determined as 140 nM.

The subject of a further assay is PC-3. As to the kind of experiment: Anticancer activity against human PC3 cells by SRB method. It is filed as functional. The method in brief: as §1
For `COc1cc(/C=C/C(=O)c2ccc(O)cc2)ccc1OCCCCn1cc(COc2cc3c(cc2OC)C(=O)N2CCC[C@H]2C=N3)nn1`, the GI50 turned out to be 150 nM.

The compound `COc1cc2c(cc1OC)C(=O)N1C[C@@H](n3cc(COc4ccc(/C=C/C(=O)c5ccccc5O)cc4OC)nn3)C[C@H]1C=N2` registered a GI50 of 2230 nM.

A further assay concerns MCF7. In words: Cell cycle arrest in human MCF7 cells assessed as accumulation at G2/M phase at 10 uM after 24 hrs using propidium iodide staining based flow cytometric analysis (reference value: 38.15 +/- 1.068 %). In kind it is functional.
For `COc1cc2c(cc1OC)C(=O)N1C[C@@H](n3cc(COc4ccc(/C=C/C(=O)c5ccccc5O)cc4OC)nn3)C[C@H]1C=N2`, the Activity is listed as 35.19%.

The next assay concerns COLO 205. In words: Anticancer activity against human COLO205 cells by SRB method. In kind it is functional. The method in brief:
as §1
In the case of `COc1cc(/C=C/C(=O)c2ccc(O)cc2)ccc1OCCCCn1cc(COc2cc3c(cc2OC)C(=O)N2CCC[C@H]2C=N3)nn1`, the 50% growth inhibitory concentration (GI50) stood at 110 nM.

On to `COc1cccc2c1C(=O)c1c(O)c3c(c(O)c1C2=O)C[C@@](O)(C(=O)CO)C[C@@H]3O[C@H]1C[C@H](N)[C@H](O)[C@H](C)O1` [DOXORUBICIN], for which the GI50 amounted to 140 nM.

In turn, `COc1cc2c(cc1OC)C(=O)N1C[C@@H](n3cc(COc4ccc(/C=C/C(=O)c5ccccc5O)cc4OC)nn3)C[C@H]1C=N2` had a concentration for 50% growth inhibition (GI50) of 110 nM.

A further assay relates to MCF7. As to the kind of experiment: Cell cycle arrest in human MCF7 cells assessed as accumulation at G0/G1 phase at 4 uM after 24 hrs using propidium iodide staining based flow cytometric analysis. It is filed as functional. The method in brief:
(§2)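 MCF-7 cells were seeded at 5 × 10^5 per 60 mm dish and grown for 24 h, then exposed to 4 µM compound for 24 h. Cells were trypsinized, fixed in ice-cold 70% ethanol at 4 °C for 30 min and treated with 1 mg/ml RNase at 37 °C for 30 min. They were stained with propidium iodide/citrate/Triton X-100, and DNA content was read on 20,000 events by flow cytometry. Three independent repeats.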
Take `COc1cc2c(cc1OC)C(=O)N1C[C@@H](n3cc(COc4ccc(/C=C/C(=O)c5ccccc5O)cc4OC)nn3)C[C@H]1C=N2`: the Activity amounted to 55.24%.

The subject of a further assay is MCF7. In words: Anticancer activity against human MCF7 cells by SRB method. In kind it is functional. The method in brief: as §1
Compound `COc1cc(/C=C/C(=O)c2ccc(O)cc2)ccc1OCCCCn1cc(COc2cc3c(cc2OC)C(=O)N2CCC[C@H]2C=N3)nn1` came in with a GI50 of 160 nM.

In the case of `COc1cccc2c1C(=O)c1c(O)c3c(c(O)c1C2=O)C[C@@](O)(C(=O)CO)C[C@@H]3O[C@H]1C[C@H](N)[C@H](O)[C@H](C)O1` [DOXORUBICIN], the GI50 turned out to be 170 nM.

Consider `COc1cc2c(cc1OC)C(=O)N1C[C@@H](n3cc(COc4ccc(/C=C/C(=O)c5ccccc5O)cc4OC)nn3)C[C@H]1C=N2`, for which the concentration for 50% growth inhibition (GI50) stood at 2350 nM.

The next assay concerns MCF7. In words: Cell cycle arrest in human MCF7 cells assessed as accumulation at G0 phase at 10 uM after 24 hrs using propidium iodide staining based flow cytometric analysis (reference value: 1.27 +/- 0.08 %). It is filed as functional.
Take `COc1cc2c(cc1OC)C(=O)N1C[C@@H](n3cc(COc4ccc(/C=C/C(=O)c5ccccc5O)cc4OC)nn3)C[C@H]1C=N2`: the Activity worked out at 5.19%.

Tested on in a further assay: not listed separately
As to the kind of experiment: Anticancer activity against human Gurav cells by SRB method. It is filed as functional. The method in brief:
as §1
`COc1cc(/C=C/C(=O)c2ccc(O)cc2)ccc1OCCCCn1cc(COc2cc3c(cc2OC)C(=O)N2CCC[C@H]2C=N3)nn1` returned a GI50 of 130 nM.

For `COc1cccc2c1C(=O)c1c(O)c3c(c(O)c1C2=O)C[C@@](O)(C(=O)CO)C[C@@H]3O[C@H]1C[C@H](N)[C@H](O)[C@H](C)O1` [DOXORUBICIN], growth was halved (GI50) at 170 nM.

As for `COc1cc2c(cc1OC)C(=O)N1C[C@@H](n3cc(COc4ccc(/C=C/C(=O)c5ccccc5O)cc4OC)nn3)C[C@H]1C=N2`, it took 2510 nM to inhibit growth by half (GI50).

For another assay, the system named is SiHa. In words: Anticancer activity against human SiHa cells by SRB method. In kind it is functional. The method in brief: as §1
The compound `COc1cc(/C=C/C(=O)c2ccc(O)cc2)ccc1OCCCCn1cc(COc2cc3c(cc2OC)C(=O)N2CCC[C@H]2C=N3)nn1` had a concentration for 50% growth inhibition (GI50) of 2520 nM.

`COc1cccc2c1C(=O)c1c(O)c3c(c(O)c1C2=O)C[C@@](O)(C(=O)CO)C[C@@H]3O[C@H]1C[C@H](N)[C@H](O)[C@H](C)O1` [DOXORUBICIN]: the concentration for 50% growth inhibition (GI50) was found to be 170 nM.

Tested on in the next assay: not listed separately
As to the kind of experiment: Anticancer activity against human DWD cells by SRB method. It is filed as functional. The method in brief: as §1
Compound `COc1cc(/C=C/C(=O)c2ccc(O)cc2)ccc1OCCCCn1cc(COc2cc3c(cc2OC)C(=O)N2CCC[C@H]2C=N3)nn1` yielded a GI50 of less than 160 nM.

`COc1cccc2c1C(=O)c1c(O)c3c(c(O)c1C2=O)C[C@@](O)(C(=O)CO)C[C@@H]3O[C@H]1C[C@H](N)[C@H](O)[C@H](C)O1` [DOXORUBICIN]: the GI50 came to 100 nM.

The compound `COc1cc2c(cc1OC)C(=O)N1C[C@@H](n3cc(COc4ccc(/C=C/C(=O)c5ccccc5O)cc4OC)nn3)C[C@H]1C=N2` registered a GI50 of 2700 nM.

Another assay deals with MCF7. In words: Induction of cell cycle arrest at G1 phase in human MCF7 cells at 4 uM after 24 hrs using propidium iodide staining based flow cytometric analysis. It is filed as functional. The method in brief:
as §2
For the compound `COc1cc2c(cc1OC)C(=O)N1C[C@@H](n3cc(COc4ccc(/C=C/C(=O)c5ccccc5O)cc4OC)nn3)C[C@H]1C=N2`, the result was Active.

The next assay relates to A2780. In words: Anticancer activity against human A2780 cells by SRB method. It is filed as functional. The method in brief:
as §1
In turn, `COc1cc(/C=C/C(=O)c2ccc(O)cc2)ccc1OCCCCn1cc(COc2cc3c(cc2OC)C(=O)N2CCC[C@H]2C=N3)nn1` showed a GI50 of 110 nM.

As to `COc1cccc2c1C(=O)c1c(O)c3c(c(O)c1C2=O)C[C@@](O)(C(=O)CO)C[C@@H]3O[C@H]1C[C@H](N)[C@H](O)[C@H](C)O1` [DOXORUBICIN], the GI50 turned out to be 160 nM.

As to `COc1cc2c(cc1OC)C(=O)N1C[C@@H](n3cc(COc4ccc(/C=C/C(=O)c5ccccc5O)cc4OC)nn3)C[C@H]1C=N2`, it took 150 nM to inhibit growth by half (GI50).

The test system of the next assay is ZR-75-1. In words: Anticancer activity against human ZR-75-1 cells by SRB method. It is filed as functional. The method in brief:
as §1
Consider `COc1cc(/C=C/C(=O)c2ccc(O)cc2)ccc1OCCCCn1cc(COc2cc3c(cc2OC)C(=O)N2CCC[C@H]2C=N3)nn1`, for which halving of growth (GI50) required 160 nM.

The subject of another assay is KB. As to the kind of experiment: Anticancer activity against human KB cells by SRB method. In kind it is functional. The method in brief: as §1
`COc1cc(/C=C/C(=O)c2ccc(O)cc2)ccc1OCCCCn1cc(COc2cc3c(cc2OC)C(=O)N2CCC[C@H]2C=N3)nn1` showed a GI50 of 160 nM.

Consider `COc1cccc2c1C(=O)c1c(O)c3c(c(O)c1C2=O)C[C@@](O)(C(=O)CO)C[C@@H]3O[C@H]1C[C@H](N)[C@H](O)[C@H](C)O1` [DOXORUBICIN], for which the GI50 is 170 nM.

Another assay deals with MCF7. As to the kind of experiment: Cell cycle arrest in human MCF7 cells assessed as accumulation at G1 phase at 10 uM after 24 hrs using propidium iodide staining based flow cytometric analysis (reference value: 47.64 +/- 1.49 %). In kind it is functional.
As for `COc1cc2c(cc1OC)C(=O)N1C[C@@H](n3cc(COc4ccc(/C=C/C(=O)c5ccccc5O)cc4OC)nn3)C[C@H]1C=N2`, the Activity came out at 50.9%.
